Data from ChEMBL document CHEMBL1131544, “Synthesis and antioxidant activity of novel amphipathic derivatives of tea polyphenol” (Bioorg Med Chem Lett, 1998).

Experiments:
Type in all cases: functional
[1] = Inhibitory activity against lipid peroxidation of egg-phosphatidylcholine (PC) liposome caused by water-soluble radical initiator [2,2'-azobis(2-amidinopropane) dihydrochloride] (AAPH)
In short: (§1)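 Egg PC liposome peroxidation driven by water-soluble initiator AAPH (0.21 M aqueous stock, 150 µl) with sample in DMSO; 37°C for 20 min, capped tube. TBA reagent (0.375% TBA, 15% TCA, 0.25 N HCl) added, 100°C 15 min, cooled, spun; thiobarbituric acid reactive substances measured at 535 nm to give IC50.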

[2] = Inhibitory activity against lipid peroxidation of egg-phosphatidylcholine (PC) liposome caused by lipid-soluble radical initiator [2,2'-azobis(2,4- dimethylvaleronitrile] (AMVN)
In short: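 Egg PC liposomes (0.65 ml) incubated with sample in DMSO plus AMVN (8 mM DMSO stock) and water, 37°C, 20 min, capped tube. Stopped with thiobarbituric acid/trichloroacetic acid/HCl, heated 100°C 15 min, ice-cooled, centrifuged; TBARS in supernatant read at 535 nm. IC50 against lipid peroxidation.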

[3] = Inhibitory activity against lipid peroxidation of egg-phosphatidylcholine (PC) liposome caused by water-soluble radical initiator [2,2'-azobis(2-amidinopropane) dihydrochloride] (AAPH); strongly aggregated and precipitated the lipids, hence not eva luated; in short: as §1

Compound | IC50 [1] | IC50 [2] | IC50 [3]
Cc1c(C)c2c(c(C)c1O)CC[C@@](C)(CCC[C@H](C)CCC[C@H](C)CCCC(C)C)O2 [ALPHA-TOCOPHEROL] | 40.3 µM | 5.9 µM | 
CCCCCCCCCCCCCCCCSCc1c(O)c(CSCCCCCCCCCCCCCCCC)c2c(c1O)C[C@@H](OC(=O)c1cc(O)c(O)c(O)c1)[C@@H](c1cc(O)c(O)c(O)c1)O2 |  |  | No effect
O=C(O[C@H]1[C@@H](c2cc(O)c(O)c(O)c2)Oc2cc(O)cc(O)c2[C@@H]1SCCO)c1cc(O)c(O)c(O)c1 | 20.5 µM | > 500 µM | 
CCCCCCCCSCc1c(O)c(CSCCCCCCCC)c2c(c1O)[C@H](SCCO)[C@@H](OC(=O)c1cc(O)c(O)c(O)c1)[C@@H](c1cc(O)c(O)c(O)c1)O2 | 8.8 µM | 60.8 µM | 
CCCCCCCCCCCCCCCCCCNC(=O)Oc1c(O)cc(C(=O)O[C@@H]2Cc3c(O)cc(O)cc3O[C@@H]2c2cc(O)c(O)c(O)c2)cc1O | 24.6 µM | 22.1 µM | 
CCCCCCCCSCc1c(O)c(CSCCCCCCCC)c2c(c1O)C[C@@H](OC(=O)c1cc(O)c(O)c(O)c1)[C@@H](c1cc(O)c(O)c(O)c1)O2 | 7.9 µM | 60 µM | 
CCCCCCCCCCCCCCCCCCSCc1c(O)c(CSCCCCCCCCCCCCCCCCCC)c2c(c1O)C[C@@H](OC(=O)c1cc(O)c(O)c(O)c1)[C@@H](c1cc(O)c(O)c(O)c1)O2 |  |  | No effect
CCCCCCCCSCc1c(O)c(CSCCCCCCCC)c2c(c1O)[C@H](SCCCCCCCC)[C@@H](OC(=O)c1cc(O)c(O)c(O)c1)[C@@H](c1cc(O)c(O)c(O)c1)O2 | 135 µM | 19.4 µM | 
O=C(O[C@@H]1Cc2c(O)c(CSCc3ccccc3)c(O)c(CSCc3ccccc3)c2O[C@@H]1c1cc(O)c(O)c(O)c1)c1cc(O)c(O)c(O)c1 | 9.6 µM | 432 µM | 
O=C(O[C@@H]1Cc2c(O)cc(O)cc2O[C@@H]1c1cc(O)c(O)c(O)c1)c1cc(O)c(O)c(O)c1 [EPIGALOCATECHIN GALLATE] | 20.8 µM | > 500 µM | 
CCCCCCCCOC(=O)c1cc(O)c(O)c(O)c1 [OCTYL_GALLATE] | 18.6 µM | 188 µM | 
C=CCSCc1c(O)c(CSCC=C)c2c(c1O)C[C@@H](OC(=O)c1cc(O)c(O)c(O)c1)[C@@H](c1cc(O)c(O)c(O)c1)O2 | 11.6 µM | > 500 µM | 
COC(=O)CSCc1c(O)c(CSCC(=O)OC)c2c(c1O)C[C@@H](OC(=O)c1cc(O)c(O)c(O)c1)[C@@H](c1cc(O)c(O)c(O)c1)O2 | 12 µM | > 500 µM | 
